On the set-up of the series: species or system Kunming mice. Particulars: mouse, in vivo, iv, 5 mg/kg. The method in brief:
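Kunming mice (10 weeks, 18–22 g), two groups of six; free or nanoparticle-loaded peptide at matched peptide dose by tail-vein injection. Tail-vein blood (20 μL) drawn at intervals into heparinized micropipettes and mixed with PBS; residue taken up in 50% acetonitrile/0.1% TFA. C18 HPLC at 40°C, water/acetonitrile (0.1% TFA) gradient, 280 nm, thymopentin internal standard; plasma calibration 0.195313–25 μg/mL, 1/x2 weighting. Noncompartmental analysis; mean ± SD.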

No end group written: not given here.

The values below come from PMC4207575 (International Journal of Nanomedicine, 2014).

For orientation: AUC(0-t) means the area under the concentration-time curve up to a stated or last time point. For orientation: clearance means the volume of plasma or blood freed of the substance per unit of time. Low values mean inefficient removal, high ones efficient removal. A word on the half-life: it is the time needed for the level to fall by half in the phase considered. High values mean slow decline, low ones rapid decline. Substance “HSDAVFTDNYTRLRKQVAAKKYLQSIKNKRY-NH2 (C-terminus assumed) [BAY 55-9837]” gave an AUC(0-t) of 2680 ± 160 ng·h/mL, a clearance of 0.733 mL/min and a half-life of 19.2 ± 3.6 min.
